Hits are enriched below; roughly 3.5% of the tested compounds scored in any of these assays.
ERAP1 inh: inhibitors of human ERAP1 aminopeptidase; 0.15% of 340,000 active; inhibition, % at 10.7 µM; recombinant ERAP1, Leu-AMC fluorescence, 60 min;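 active = mean replicate inhibition of at least 30%, or all replicates individually reaching that 30% level; inactive = mean below 30% and not every replicate reaching it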;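 also: 0% = neutral control wells and 100% = L-leucinethiol positive control wells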
Target sequence (Q9NZ08 whole entry, looked up): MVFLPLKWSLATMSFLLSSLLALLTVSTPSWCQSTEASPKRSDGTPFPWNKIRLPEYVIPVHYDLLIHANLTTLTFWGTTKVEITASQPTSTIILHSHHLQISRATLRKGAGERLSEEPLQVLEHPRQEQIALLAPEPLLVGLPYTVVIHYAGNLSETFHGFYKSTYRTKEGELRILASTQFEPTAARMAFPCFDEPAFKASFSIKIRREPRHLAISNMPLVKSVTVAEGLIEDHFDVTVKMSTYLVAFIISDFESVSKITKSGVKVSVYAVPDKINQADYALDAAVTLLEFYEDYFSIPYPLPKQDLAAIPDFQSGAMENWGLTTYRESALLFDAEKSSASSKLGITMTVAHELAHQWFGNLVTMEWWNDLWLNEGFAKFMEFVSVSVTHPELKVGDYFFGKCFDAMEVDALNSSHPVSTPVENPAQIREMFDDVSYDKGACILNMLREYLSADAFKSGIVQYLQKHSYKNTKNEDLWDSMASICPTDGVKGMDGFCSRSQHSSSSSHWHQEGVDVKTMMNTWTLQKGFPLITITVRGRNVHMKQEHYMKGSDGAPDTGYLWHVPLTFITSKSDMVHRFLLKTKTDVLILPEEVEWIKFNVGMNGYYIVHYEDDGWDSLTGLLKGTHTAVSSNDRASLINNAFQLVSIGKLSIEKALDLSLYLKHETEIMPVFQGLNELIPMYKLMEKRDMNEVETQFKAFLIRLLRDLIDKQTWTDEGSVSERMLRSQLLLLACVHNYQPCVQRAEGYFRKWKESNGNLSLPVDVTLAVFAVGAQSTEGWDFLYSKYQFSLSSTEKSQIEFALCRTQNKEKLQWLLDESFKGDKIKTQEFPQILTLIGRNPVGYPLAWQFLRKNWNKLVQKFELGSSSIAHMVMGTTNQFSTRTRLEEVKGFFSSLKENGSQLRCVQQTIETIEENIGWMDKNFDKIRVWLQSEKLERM
MITF act: increases MITF-driven TRPM1 promoter luciferase signal. activation, % at 12.5 µM. 0.75% of 300,000 active. AID 588334. SK-MEL-5 TRPM1-promoter luciferase, 24 h; % of positive control, neutral wells = 0;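 active = mean activation of at least 80% with every replicate also reaching 80%; inconclusive = mean reaches 80% but some replicate falls short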;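 also: 0% = neutral control wells and 100% = parthenolide positive control wells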
Env fusion inh: inhibitors of HIV Env-mediated cell fusion; HeLa-JRFL Env/CEM21 cell fusion, luciferase; inhibition, % at 12.3 µM; 1.1% of 360,000 active; AID 651610;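 active = mean replicate inhibition score of at least 50 and every replicate individually at or above 50; inconclusive = only one of the two criteria met; inactive = mean below 50 and not all replicates reaching 50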;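 also: 0% = plate neutral controls and 100% = maraviroc near 300 nM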
Cneo AK release: causes C. neoformans cell lysis | adenylate kinase release luminescence, 4 h; normalised: neutral wells 0, clomiphene wells 100 | lysis activity, % at 15 µM | 0.2% of 360,000 active | AID 651654;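 active = mean lysis activity across replicates of at least 80%, whatever share of replicates individually reach that level; inactive = mean lysis activity below 80%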
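Material – log-phase Cryptococcus neoformans yeast cells · Input – 5 × 10^6 yeast cells/mL · Medium – fresh YPD growth medium · Doses – single compound concentration per well · Timing – static 4 h at 37 °C with compound, 1 h detection · Detection – adenylate kinase release luminescence · Read-out – signal increase indicating cell lysis · Control set – Clomiphene as positive lysis control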
Wnt act: activators of Wnt/beta-catenin signaling; 1.2% of 300,000 active; Wnt/beta-catenin reporter cell assay, activator, plate reader; activation, % at 9.35 µM; AID 743398; in the data active = activation above about 30%, passing the limit was not always enough; inconclusive = no clear call, values can overlap the other calls;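 also: 0% = neutral control wells and 100% = positive control wells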
esBAF inh: blocks esBAF chromatin remodeling in mouse ES cells; Bmi1-luciferase knock-in reporter, 24 h; 100% = twice the neutral-well signal; reporter increase, % at 12.5 µM; 2% of 350,000 active; AID 602393; in the data active = activation above about 40%; inconclusive = no clear call, values can overlap the other calls;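 also: 0% = median of the plate's neutral control wells and 100% = double that signal; a rise in the Bmi1 reporter signal indicates esBAF inhibition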
Numbers without * were called inactive; ? = inconclusive; nt = no result given; [ ] = another dose, or the depositor's remark.

SMILES | ERAP1 inh | MITF act | Env fusion inh | Cneo AK release | Wnt act | esBAF inh
Cc1ccc(NC(=S)Nc2cccc3cnccc23)cc1C | 2.4 | 10.6 | 18.6 | -4.4 | -0.9 | 45.5*
O=c1oc2ccccc2cc1-c1nc(-c2cccs2)cs1 | nt | 2.6 | -106.4 | 1.4 | nt | 21.0
O=C(/C=C/c1ccc(F)cc1)N1CCc2ccccc2C1 | 1.6 | 49.6 | -64.6 | -2.5 | 8.9 | 47.8*
CCc1sc(C(=O)Nc2ncccc2C)cc1C | 2.0 | 14.9 | -4.1 | 0.3 | 1.2 | 54.2*
CNC(C)C#Cc1ccc2oc3cccc(OC)c3c(=O)c2c1 (stereo unspecified) | -10.4 | 58.0 | -205.1 | -2.3 | 19.3 | 9.5
O=C(Nc1ccccc1)OCC1CCCO1 (stereo unspecified) | -2.0 | 35.6 | 2.6 | 0.0 | 0.1 | 35.4
CN(C)c1ccc(C(=O)c2ccc(O)cc2O)cc1 | nt | 47.0 | nt | -6.5 | 14.3 | 55.0*
Fc1ccccc1CSc1ncnc2c1oc1ccccc12 | nt | 31.1 | 28.7 | -0.7 | -3.6 | 41.7*
C[C@@H]1CN([C@@H](C)CO)S(=O)(=O)c2ccc(C3=CCCCC3)cc2O[C@H]1CN(C)C(=O)CN(C)C | -8.5 | nt | 25.3[16.7 µM] | 5.8 | nt | -7.1
C[C@H]1CN([C@@H](C)CO)C(=O)c2cc(NC(=O)Nc3ccc(F)cc3)ccc2O[C@@H]1CN(C)S(=O)(=O)c1cn(C)cn1 | 1.5 | nt | -21.5[16.7 µM] | 56.3 | nt | -1.2
COc1ccc(S(=O)(=O)N(C)C[C@@H]2Oc3ccc(N(C)C)cc3CC(=O)N([C@@H](C)CO)C[C@H]2C)cc1 | 1.2 | nt | -1.2[16.7 µM] | -10.1 | nt | -1.4
COC(=O)C[C@H]1C=C[C@H](NS(=O)(=O)c2ccc(OC)cc2)[C@@H](CO)O1 | 0.6 | nt | -16.2[16.7 µM] | 16.3 | nt | -4.9
O=C(Cc1cccs1)Nc1cccc(-c2nc3ccccc3o2)c1 | nt | 10.4 | -127.6 | -3.6 | 0.2 | 6.9
COc1ccc(-c2csc(Nc3cccc(C)n3)n2)cc1 | -4.0 | nt | -231.6 | -3.7 | 7.7 | 26.7
C[C@H](CO)N1C[C@H](C)[C@H](CN(C)C(=O)Nc2ccc(F)cc2)OCCCC[C@H](C)Oc2ccc(NS(=O)(=O)c3ccc(Cl)cc3)cc2C1=O | -0.9 | nt | -16.5[16.7 µM] | 10.0 | nt | 4.4
COc1ccc(C#Cc2ccc3c(c2)O[C@@H](CN(C)C(C)=O)[C@@H](C)CN([C@H](C)CO)S3(=O)=O)cc1 | -1.7 | nt | 15.0[16.7 µM] | 102.1* | nt | -1.4
Cc1ccc(NC(=O)c2cc(-c3ccc4c(c3)OCO4)on2)cc1C | 0.5 | 29.4 | -9.7 | 0.0 | 3.0 | 6.2
CCOC(=O)[C@]12CCC=C1N(Cc1ccccc1)C(=O)[C@H](CC(=O)NCC13CC4CC(CC(C4)C1)C3)C2 | nt | nt | 63.9* | nt | -4.3 | nt
Cc1ccc(NCCC(=O)c2ccccc2)cc1Cl | -4.0 | 20.7 | -6.3 | -4.6 | 1.0 | 59.6*
NS(=O)(=O)c1ccc(N/N=C/C=C/c2ccccc2[N+](=O)[O-])cc1 | 2.8 | 64.5 | -78.0 | -1.9 | 25.1 | 83.1*
CCCCN1C(=O)/C(=C2\SC(N3CCCCC3)=NC2=O)c2ccccc21 | nt | 107.2* | -96.2 | -5.4 | 19.6 | 51.4*
O=C(Nc1cc2c3c(c1)CC(=O)N3CCC2)c1ccc(Cl)cc1 | 0.6 | 30.9 | 84.6* | 0.1 | 8.3 | 23.1
COc1ccc(NC(=O)Nc2ccc3c(c2)CC(=O)N([C@H](C)CO)C[C@H](C)[C@H](CN(C)S(=O)(=O)c2cccs2)O3)cc1 | -1.0 | nt | 70.1*[16.7 µM] | 0.1 | nt | 6.7
COCC(=O)N1CC(=O)N2[C@H](CO)[C@H](c3ccc(-c4cccnc4)cc3)[C@H]2C1 | 1.5 | nt | nt | nt | nt | nt
C[C@@H]1CN([C@@H](C)CO)C(=O)Cc2cc(NC(=O)Nc3ccccc3)ccc2O[C@H]1CN(C)S(=O)(=O)c1cccs1 | -1.4 | nt | 1.3[16.7 µM] | 2.0 | nt | -2.8
SMILES | ERAP1 inh | MITF act | Env fusion inh | Cneo AK release | Wnt act | esBAF inh
CCN1[C@@H]2c3ccc(-c4ccc(OC)cc4)c(=O)n3C[C@@H]2[C@@H](CO)[C@@H]1C(=O)N(C)C | nt | nt | nt | nt | nt | 4.8
C[C@@H]1CN([C@H](C)CO)C(=O)c2cc(NC(=O)CCC(F)(F)F)ccc2O[C@@H](C)CCCCO[C@H]1CN(C)C(=O)C1CCCCC1 | -0.2 | nt | -3.8[16.7 µM] | 2.1 | nt | 1.0
COc1ccc2c(c1)oc(=O)c1c3ccccc3[nH]c21 | 1.5 | 39.6 | -55.1 | 0.1 | 15.7 | nt
Fc1ccc(CNCc2ccccc2Cl)cc1 | 0.6 | 17.3 | 4.2 | nt | 34.0* | nt
COc1ccc(NC(=O)Nc2ccc3c(c2)CC(=O)N([C@@H](C)CO)C[C@H](C)[C@@H](CN(C)S(=O)(=O)c2cccs2)O3)cc1 | -0.8 | nt | 8.1[16.7 µM] | 0.2 | nt | -1.1
CCOc1cccc(C(=O)Nc2ccc3ccccc3c2)c1 | -0.4 | nt | -299.0 | -8.5 | 35.7* | -30.2
COc1cccc(COc2ccc3c(C)cc(=O)oc3c2)c1 | -0.2 | 114.2* | -103.9 | -0.2 | 45.8* | 51.1*
C[C@@H]1CN([C@H](C)CO)C(=O)c2cc(NC(=O)Nc3ccc(F)cc3)ccc2O[C@H]1CN(C)S(C)(=O)=O | 2.5 | nt | 0.5[16.7 µM] | -2.5 | nt | 2.7
C[C@@H]1CN([C@@H](C)CO)C(=O)Cc2cc(NS(=O)(=O)c3ccccc3)ccc2O[C@@H]1CN(C)S(C)(=O)=O | -0.9 | nt | -29.7[16.7 µM] | -0.1 | nt | -0.8
CCOC(=O)c1ccc(N/C=C/C(=O)c2ccccc2)cc1 | 2.9 | 65.4 | -63.3 | nt | 74.5* | nt
Cc1cnn(C(=S)NCc2ccc(Cl)cc2)c1 | nt | nt | -46.2 | nt | -1.6 | nt
Cc1cc(C(=O)Nc2ccc3ccccc3c2)c(C)o1 | 3.7 | 69.6 | -243.2 | -4.4 | 34.1* | 1.5
Cc1cc(N2CCN(C(=O)OC(C)(C)C)C[C@H]2C)ccc1N1CCS(=O)(=O)CC1 | -3.0 | nt | 61.6* | nt | -1.7 | nt
Cc1cc(/C=N/Nc2ncnc(N)c2[N+](=O)[O-])c(C)n1-c1ccccc1 | 1.1 | -80.1 | 55.2* | -3.5 | -15.4 | -79.0
Cc1cc(OCC(O)CNC(C)c2ccccc2)ccc1C(C)C (stereo unspecified) | -2.4 | -2.4 | 82.4* | 4.4 | -3.2 | -3.9
CC1CCC(C(C)C)C(OC(=O)C[n+]2cc(-c3ccc(Cl)cc3)n3c2CCC3)C1 (stereo unspecified) | nt | -28.0 | 17.1 | nt | -2.2 | nt
CCCCCCCCN1C(=O)[C@H](CC(=O)NCCCCc2ccccc2)C[C@@]2(C(=O)OCC)CCCC=C12 | -2.5 | nt | 68.6* | nt | 2.5 | nt
COc1ccc(C(=O)OCc2cc(=O)n3c(C)csc3n2)cc1F | -1.8 | 106.0* | nt | -0.5 | 18.7 | 72.7*
Clc1ccc2nc(-c3ccc(Cl)nc3)[nH]c2c1 | -2.4 | 41.5 | -122.8 | 3.8 | -0.7 | 57.5*
CCOC(=O)c1ccc(NC2c3ncccc3C(=O)N2Cc2ccc(F)cc2)cc1 (stereo unspecified) | nt | 5.8 | 93.3* | 0.8 | nt | 10.8
CCOC(=O)c1ccccc1N/C=C/C(=O)c1ccccc1 | nt | -6.9 | -65.0 | 1.6 | 54.4* | 1.9
CS(=O)(=O)N(Cc1ccc(Cl)cc1)c1ccc(C(=O)NCCC2=CCCCC2)cc1 | nt | -3.6 | 85.3* | 1.1 | nt | -6.3
O=C(N/N=C/c1ccc(N2CCOCC2)cc1)c1cccs1 | 9.0 | 43.0 | -17.6 | nt | 55.6* | 8.1
COc1cccc(OCCCCSc2ncccn2)c1 | nt | 40.9 | nt | -4.0 | nt | 54.6*
CCC(=O)N1CC[C@@H]2[C@@H](CO)Nc3ccc(-c4ccccc4)cc3[C@@H]21 | nt | nt | nt | -10.5 | nt | -3.4
COCC(C)NC(=O)c1cc2cccc([N+](=O)[O-])c2[nH]1 (stereo unspecified) | -0.4 | -25.0 | -5.4 | nt | 1.2 | nt
